The target of experiment [1] is T1, Kappa-type opioid receptor (Cavia porcellus, UniProt P41144). As to the kind of experiment: Binding affinity against opioid receptor kappa from guinea pig brain, using [3H](-)-bremazocine as radioligand; NI=no inhibition. The gist of the method: (§1)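 Guinea pig brain crude P2 membranes (500 μg protein) with 2 nM [3H](-)-bremazocine, plus 100 nM DAMGO and 100 nM DSTLE to block μ/δ sites. Incubated in 0.5 mL 10 mM Tris-HCl pH 7.4, 90 min, 25 °C. Nonspecific binding with 10 μM levallorphan. Filtration. Screened at 100–10 000 nM. No inhibition = <30% at 10 000 nM.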
T1 sequence (P41144 whole entry): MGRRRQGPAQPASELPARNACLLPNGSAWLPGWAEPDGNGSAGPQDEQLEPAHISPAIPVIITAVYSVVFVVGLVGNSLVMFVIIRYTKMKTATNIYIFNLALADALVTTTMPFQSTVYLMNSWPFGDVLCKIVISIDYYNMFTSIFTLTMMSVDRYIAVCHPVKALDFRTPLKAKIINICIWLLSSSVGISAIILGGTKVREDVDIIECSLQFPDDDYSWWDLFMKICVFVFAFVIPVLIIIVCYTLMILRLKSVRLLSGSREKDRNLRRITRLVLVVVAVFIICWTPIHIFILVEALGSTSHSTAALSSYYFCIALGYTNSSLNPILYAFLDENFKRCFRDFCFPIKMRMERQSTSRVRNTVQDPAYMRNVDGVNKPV

Experiment [2] concerns the target T2, D(2) dopamine receptor (Rattus norvegicus, UniProt P61169). The experiment is described as follows: Binding affinity against dopamine receptor D2 from rat brain, using [3H](-)-sulpiride as radioligand. The gist of the method:
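Rat brain crude P2 membranes (500 μg protein) incubated with 5 nM [3H](-)-sulpiride in 50 mM Tris-HCl pH 7.7 + 120 mM NaCl, 60 min, 25 °C; nonspecific with 1 μM haloperidol; filtration.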

Experiment [3] has as its target Muscarinic acetylcholine receptor. As to the kind of experiment: Binding affinity against muscarinic cholinergic receptor from rat brain, using [3H]-QNB as radioligand. The method, boiled down: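 Rat brain P2 membranes (~500 μg protein) with 0.3 nM [3H]QNB in 0.5 mL Krebs-Henseleit/HEPES pH 7.4, 60–90 min, 37 °C. Nonspecific binding with 10 μM QNB. Stopped with ice-cold PBS, then filtration. […] IC50 converted to Ki by Cheng-Prusoff.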

In experiment [4] the target is T2, D(2) dopamine receptor. The experiment is described as follows: Binding affinity against Dopamine receptor D2 from rat brain, using [3H](-)-sulpiride as radioligand. The method, boiled down: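 Rat brain (minus cerebella) crude P2 membranes, 500 μg protein, incubated with 5 nM [3H](-)-sulpiride in 0.5 mL 50 mM Tris-HCl pH 7.7 + 120 mM NaCl, 60 min, 25 °C. Nonspecific binding with 1 μM haloperidol. Filtration, scintillation counting. […] IC50 by curve fitting, Cheng-Prusoff Ki.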

In experiment [5] the target is T1, Kappa-type opioid receptor. As to the kind of experiment: Binding affinity against Opioid receptor kappa 1 from guinea pig brain, using [3H](-)-bremazocine as radioligand; NI=no inhibition. The method, boiled down:
as §1

For experiment [6], the target named is T1, Kappa-type opioid receptor. The experiment is described as follows: Binding affinity against Opioid receptor kappa 1 from guinea pig brain, using [3H](-)-bremazocine as radioligand. The gist of the method: as §1
Experiment [7] addresses T1, Kappa-type opioid receptor. As to the kind of experiment: Binding affinity against opioid receptor kappa from guinea pig brain, using [3H](-)-bremazocine as radioligand. The gist of the method: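 Guinea pig brain P2 membranes (500 μg protein) with 2 nM [3H](-)-bremazocine plus 100 nM DAMGO and 100 nM DSTLE blocking μ/δ, 10 mM Tris-HCl pH 7.4, 90 min, 25 °C; nonspecific with 10 μM levallorphan; filtration.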

T2 sequence (P61169 whole entry): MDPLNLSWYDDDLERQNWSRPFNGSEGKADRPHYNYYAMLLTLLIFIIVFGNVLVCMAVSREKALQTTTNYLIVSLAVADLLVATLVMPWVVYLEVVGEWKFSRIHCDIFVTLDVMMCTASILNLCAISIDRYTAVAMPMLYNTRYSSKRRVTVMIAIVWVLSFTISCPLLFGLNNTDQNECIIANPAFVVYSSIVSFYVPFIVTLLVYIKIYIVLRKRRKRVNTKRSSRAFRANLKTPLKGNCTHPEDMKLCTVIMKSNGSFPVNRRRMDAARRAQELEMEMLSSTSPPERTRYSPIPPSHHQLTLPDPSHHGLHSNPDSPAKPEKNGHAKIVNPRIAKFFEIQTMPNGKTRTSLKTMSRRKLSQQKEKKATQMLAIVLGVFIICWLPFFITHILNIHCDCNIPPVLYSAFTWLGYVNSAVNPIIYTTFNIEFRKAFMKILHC

One may read the Ki as a dissociation constant, usually derived from enzyme kinetics or from competition with a known ligand. Higher therefore signals weaker binding. As for `FCCCN1CCN(CCc2ccc(Cl)c(Cl)c2)CC1`, the Ki entry in experiment [1] is “Not Active”; at D(2) dopamine receptor [2], 12 µM; in experiment [3], 682.5 µM.
With `CCCN1CCN(CCc2ccc(Cl)c(Cl)c2)CC1`, the results for the Ki (on D(2) dopamine receptor [4]; in experiment [5]) were 2900 nM and “Not Active”, respectively.
In the case of `FCCCN(CCc1ccc(Cl)c(Cl)c1)CCN1CCCC1`, the results for the Ki (in experiment [6]; at D(2) dopamine receptor [4]; in experiment [3]) were 10.5 µM, 3110 nM and 32.03 µM, respectively.
The like results for `CN(CCc1cc(Cl)c(Cl)cc1I)CCN1CCCC1` were, in that order, 18.5 µM, 1310 nM and 7 µM.
On to `CN(CCc1ccc(Cl)c(Cl)c1)CCN1CCCC1`, for which, in experiment [5], the Ki result is recorded as “Not Active”.
Regarding `CCCCCN1CC[C@@]2(C)c3cc(O)ccc3CC1[C@H]2C` (single isomer, unassigned; (+)), the Ki at D(2) dopamine receptor [2] amounted to 2.53 µM; in experiment [7] it was 1990 nM; in experiment [3], 56.85 µM.
